In ChEMBL document CHEMBL1122005, “Quantitative structure-activity relationships of aromatic esters of 1-methyl-4-piperidinol as analgesics” (1982):
Calls of active or inactive are those of the source. The rule behind the calls is not given here.

Species on record: Mus musculus
Assay: Analgesic activity of compound assayed by the mouse hotplate method was determined as log(1/C); Activity observed in 4-5 out of 10 mice tested
Assay type: functional
In short: (§1)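 Mouse hot-plate test. Compounds were given subcutaneously as water-soluble HCl salts. The ED50 is expressed in mmol/kg, and potency is given as log(1/C), where C is the ED50 in mmol/kg.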

| Structure (SMILES) | Log 1/C |
| --- | --- |
| CCOc1ccccc1C(=O)OC1CCN(C)CC1 | 1.18 |
| CN1CCC(OC(=O)c2ccccc2-c2ccccc2)CC1 | 1.52 |
| CN1CCC(OC(=O)c2ccccc2CCc2ccccc2)CC1 | 0.86 |
| Cc1ccc(C(=O)OC2CCN(C)CC2)cc1C | 1.15 |
| CCc1ccccc1C(=O)OC1CCN(C)CC1 | 1.15 |
| CN1CCC(OC(=O)c2ccccc2Oc2ccccc2)CC1 | 1.24 |

Species on record: Mus musculus
Assay: Relative Analgesic activity of compound to the N-substituted normeperidine assayed by the mouse hotplate method
Assay type: functional

| Structure (SMILES) | Relative activity |
| --- | --- |
| CCOC(=O)C1(c2ccccc2)CCN(Cc2ccccc2)CC1 | <0.5 |
| CCOC(=O)C1(c2ccccc2)CCN(CCCCc2ccccc2)CC1 | 2.8 |
| CCOC(=O)C1(c2ccccc2)CCN(C/C=C/c2ccccc2)CC1 | 40 |
| Oc1ccc2c3c1O[C@H]1[C@@H](O)C=CC4(CC2)CN(C/C=C/c2ccccc2)CCC314 (some centres undefined) | <0.1 |
| CCOC(=O)C1(c2ccccc2)CCN(CCc2ccccc2)CC1 [PHENERIDINE] | 2.6 |
| CCOC(=O)C1(c2ccccc2)CCN(CC)CC1 | 0.5 |
| Oc1ccc2c3c1O[C@H]1[C@@H](O)C=CC4(CC2)CN(CCCCc2ccccc2)CCC314 (some centres undefined) | 0.3 |

Species on record: Mus musculus
Assay: Analgesic activity of compound assayed by the mouse hotplate method was determined as ED50.
Assay type: functional
In short: as §1

| Structure (SMILES) | ED50 [mg/kg] |
| --- | --- |
| Cc1[nH]c(C)c(C(=O)OC2CCN(Cc3ccccc3)CC2)c1C | 6.3 |
| CCN1CCC(OC(=O)c2c(C)[nH]c(C)c2C)CC1 | 10.4 |
| Cc1[nH]c(C)c(C(=O)OC2CCN(CCc3ccccc3)CC2)c1C | 20 |
| Cc1[nH]c(C)c(C(=O)OC2CCN(C)CC2)c1C | 4.9 |

Species on record: Mus musculus
Assay: Relative Analgesic activity of compound to the N-methyl homologue assayed by the mouse hotplate method
Assay type: functional

| Structure (SMILES) | Relative activity |
| --- | --- |
| CN1CCC23c4c5ccc(O)c4O[C@H]2[C@@H](O)C=CC3(CC5)C1 (some centres undefined) | 1 |
| Oc1ccc2c3c1O[C@H]1[C@@H](O)C=CC4(CC2)CN(CCc2ccccc2)CCC314 (some centres undefined) | 6 |
| Oc1ccc2c3c1O[C@H]1[C@@H](O)C=CC4(CC2)CN(Cc2ccccc2)CCC314 (some centres undefined) | <0.1 |
| Cc1[nH]c(C)c(C(=O)OC2CCN(Cc3ccccc3)CC2)c1C | 0.8 |
| CCN1CCC(OC(=O)c2c(C)[nH]c(C)c2C)CC1 | 0.5 |
| CCOC(=O)C1(c2ccccc2)CCN(C)CC1 [MEPERIDINE] | 1 |
| Cc1[nH]c(C)c(C(=O)OC2CCN(CCc3ccccc3)CC2)c1C | 0.3 |
| CCN1CCC23c4c5ccc(O)c4O[C@H]2[C@@H](O)C=CC3(CC5)C1 (some centres undefined) | <0.1 |
| Cc1[nH]c(C)c(C(=O)OC2CCN(C)CC2)c1C | 1 |

Species on record: Mus musculus
Assay: Analgesic activity assayed with the mouse hotplate method
Assay type: functional
In short: as §1

| Structure (SMILES) | Log 1/C |
| --- | --- |
| COc1cc(OC)c(C(=O)OC2CCN(C)CC2)c(OC)c1 | 1.47 |
| CN1CCC(OC(=O)c2ccc(Cl)cc2)CC1 | 1.11 |
| CN1CCC(OC(=O)c2ccccc2)CC1 | 1.43 |
| Cc1cccc(C)c1C(=O)OC1CCN(C)CC1 | 1.27 |
| CN1CCC(OC(=O)c2ccc(-c3ccccc3)cc2)CC1 | 0.85 |
| CN1CCC(OC(=O)c2ccc(Cl)c(Cl)c2)CC1 | 1.08 |
| Cc1ccccc1C(=O)OC1CCN(C)CC1 | 1.48 |
| COc1cccc(OC)c1C(=O)OC1CCN(C)CC1 | 0.63 |
| CCOc1ccc(C(=O)OC2CCN(C)CC2)cc1 | 1.72 |
| CN1CCC(OC(=O)c2ccc(C(C)(C)C)cc2)CC1 | 1.13 |
| COc1cc(OC)cc(C(=O)OC2CCN(C)CC2)c1 | 1.53 |
| COc1ccccc1C(=O)OC1CCN(C)CC1 | 1.43 |
| COc1ccc(C(=O)OC2CCN(C)CC2)cc1 | 1.43 |
| Cc1cc(C)c(C(=O)OC2CCN(C)CC2)cc1C | 1.17 |
| COc1ccc(C(=O)OC2CCN(C)CC2)cc1OC | 1.91 |
| CN1CCC(OC(=O)c2cccc(C#N)c2)CC1 | 1.39 |
| COc1cc(C(=O)OC2CCN(C)CC2)cc(OC)c1OC | 1.35 |
| CN1CCC(OC(=O)c2ccccc2F)CC1 | 1.41 |
| CN1CCC(OC(=O)c2ccccc2C(F)(F)F)CC1 | 1.49 |

| Structure (SMILES) | Log 1/C |
| --- | --- |
| Cc1ccc(C)c(C(=O)OC2CCN(C)CC2)c1 | 1.36 |
| CN1CCC(OC(=O)c2ccc(C#N)cc2)CC1 | 1.65 |
| CN1CCC(OC(=O)c2ccccc2Cl)CC1 | 1.25 |
| Cc1cc(C)c(C(=O)OC2CCN(C)CC2)c(C)c1 | 1.55 |
| Cc1ccc(C(=O)OC2CCN(C)CC2)cc1 | 1.17 |
| CN1CCC(OC(=O)c2ccccc2Cc2ccccc2)CC1 | 1.28 |
| CN1CCC(OC(=O)c2cccc(O)c2)CC1 | 1.21 |
| CN1CCC(OC(=O)c2ccc(F)cc2)CC1 | 1.38 |
| CCCCOc1ccc(C(=O)OC2CCN(C)CC2)cc1 | 1.58 |
| COc1cccc(C(=O)OC2CCN(C)CC2)c1 | 1.67 |
| CN1CCC(OC(=O)c2ccccc2Br)CC1 | 1.21 |
| Cc1cc(C)cc(C(=O)OC2CCN(C)CC2)c1 | 1.07 |
| CN1CCC(OC(=O)c2ccc([N+](=O)[O-])cc2)CC1 | 1.14 |
| CN1CCC(OC(=O)c2cccc(F)c2)CC1 | 1.26 |
| COc1cccc(C(=O)OC2CCN(C)CC2)c1OC | 1.55 |
| Cc1ccc(C(=O)OC2CCN(C)CC2)cc1F | 1.32 |
| COc1cc(C(=O)OC2CCN(C)CC2)ccc1C | 1.4 |
| CN1CCC(OC(=O)c2ccccc2[N+](=O)[O-])CC1 | 1.48 |
| CN1CCC(OC(=O)c2ccc3c(c2)OCO3)CC1 | 1.61 |

Species on record: Mus musculus
Assay: Analgesic activity of compound assayed by the mouse hotplate method was determined as log(1/C); Inactive
Assay type: functional, organism-based

| Structure (SMILES) | Log 1/C |
| --- | --- |
| CN1CCC(OC(=O)c2cc(I)cc(I)c2I)CC1 | inactive |
| Cc1cccc(C(=O)OC2CCN(C)CC2)c1 | inactive |
| CN1CCC(OC(=O)c2ccccc2C#N)CC1 | inactive |
| CN1CCC(OC(=O)c2ccc(I)cc2)CC1 | inactive |

Species on record: Mus musculus
Assay: Analgesic activity of compound assayed by the mouse hotplate method was determined
Assay type: functional
In short: as §1

| Structure (SMILES) | Log 1/C |
| --- | --- |
| Cc1[nH]c(C)c(C(=O)OC2CCN(C)CC2)c1C | 1.87 |
